Assay outcomes as filed in PubChem.
zVAD death inh: inhibitors of zVAD-triggered necroptosis, primary screen, L929 cells | L929 zVAD necroptosis rescue, ATP luminescence, 24 h; with zVAD 60 µM | viability rescue, % at 10 µM | 220,000 tested, 0.38% active;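 active = activation, scaled between plate controls, above about 75%, limit read from the data; inactive = activation under that limit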
Wee1 stabilizer: Wee1 degradation inhibitors, primary screen, cell-based, HeLa, Wee1K328M-luciferase, luminescence | Wee1-like protein kinase (Homo sapiens), P30291 | HeLa Luc-Wee1K328M stability; 100% = proteasome inhibitor MG132 effect | 220,000 tested, 1.2% active | reporter increase, % at 5 µM;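 active = activation above the mean of all tested compounds plus 3 SD, set per screening run, cut at about 8.8% in these data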;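 note: cells exposed to compound for 20 h before luminescence read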
Target sequence (P30291 whole entry K328M): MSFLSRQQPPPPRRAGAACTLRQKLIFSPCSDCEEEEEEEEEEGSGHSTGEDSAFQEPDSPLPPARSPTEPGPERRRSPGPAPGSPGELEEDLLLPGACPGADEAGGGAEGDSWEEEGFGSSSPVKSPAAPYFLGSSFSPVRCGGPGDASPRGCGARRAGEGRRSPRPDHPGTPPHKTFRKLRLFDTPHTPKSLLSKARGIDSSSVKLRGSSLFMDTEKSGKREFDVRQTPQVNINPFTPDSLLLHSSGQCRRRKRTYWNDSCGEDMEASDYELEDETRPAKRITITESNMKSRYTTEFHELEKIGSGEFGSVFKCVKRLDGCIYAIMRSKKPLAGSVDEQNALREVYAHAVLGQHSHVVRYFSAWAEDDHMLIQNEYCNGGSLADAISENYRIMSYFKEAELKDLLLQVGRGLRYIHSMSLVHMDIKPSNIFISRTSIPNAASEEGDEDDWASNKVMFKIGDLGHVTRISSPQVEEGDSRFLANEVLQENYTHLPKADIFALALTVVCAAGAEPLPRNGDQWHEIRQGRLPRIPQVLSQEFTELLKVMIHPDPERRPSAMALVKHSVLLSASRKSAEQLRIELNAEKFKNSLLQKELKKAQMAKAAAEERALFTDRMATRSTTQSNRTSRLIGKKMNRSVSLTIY
TNF necrop inh: inhibitors of TNF-alpha triggered necroptosis, primary screen, cell-based, Jurkat FADD-/-, single concentration | Jurkat FADD-/- TNF necroptosis rescue, ATP luminescence, 24 h; 0 = TNF only, 100 = no-TNF cells | activation (protection from cell death), % at 10 µM | 220,000 tested, 0.068% active | AID 463075, 2010;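 active = activation, meaning protection from cell death, of at least 50% relative to plate controls; inactive = activation below 50%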;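 note: necroptosis triggered by 40 ng/mL TNF-alpha added together with compound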
RBBP9 inh: human RBBP9 inhibitors, primary screen, biochemical, fluorescence polarization, FP-Rh probe, HTS; Serine hydrolase RBBP9 (Homo sapiens), O75884; recombinant RBBP9; inhibition, % at 7.94 µM; 220,000 tested, 0.2% active;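 active = inhibition above the campaign mean of all tested compounds plus 3 SD, cut at about 14% in these data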
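Test system – recombinant human RBBP9 · Input – RBBP9 2.5 µM in dispensing solution, pre-mixing · Medium – Tris buffer pH 8.0, NaCl, Pluronic · Schedule – preincubation 30 min plus labeling 45 min at 25 °C · Measured by – fluorescence polarization · Measure – % inhibition · Controls – DMSO and no-protein wells · Replicates – one well per compound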
m-calpain inh: inhibitors of pig calpain II, primary screen, biochemical, fluorogenic peptide substrate, 1536-well; 220,000 tested, 0.37% active; purified calpain II, 30 min; inhibition, % at 16 µM;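 active = inhibition above about 50%, limit read from the data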
Pf gametocyte: late stage P. falciparum gametocyte viability inhibitors, primary screen, ATP luminescence, HTS. inhibition, % at 10.9 µM. 150,000 tested, 0.065% active. AID 743093, 2013. P. falciparum stage V gametocytes, 24 h;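 active = inhibition above the mean plus 3 SD of compounds within the control limits, set per campaign, cut at about 38% in these data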
Large screens that a line does not name were inactive. The list is not random: actives were taken first. Their share in the collection is about 2.1%.

Cc1ccccc1C(=O)N=c1c(C#N)cc2c(=O)n3cccc(C)c3nc2n1Cc1ccco1	none (no result: Pf gametocyte)
COc1ccc(N(CC(=O)NC2CCCCC2)C(=O)CNC(=O)c2ccco2)cc1	none
COCCCNC(=O)c1c(N)n(-c2cccc(S(N)(=O)=O)c2)c2nc3ccccc3nc12	none (no result: Pf gametocyte)
O=C1c2ccccc2C(=O)C1c1ccc2ccccc2n1	none
CC(C)Oc1ccc(CNC(=S)N/N=C/c2cccnc2)cc1	Wee1 stabilizer 9.2 (no result: Pf gametocyte)
O=C1CC(/C=C/c2ccccc2)=Nc2ccccc2N1	none (no result: Pf gametocyte)
Cc1cnc(-c2nnc(N(C)C(=O)c3cccnc3)s2)cn1	none (no result: Pf gametocyte)
CC(=O)N(CC1CCCO1)c1nnc(-c2cnccn2)s1 (stereo not drawn)	TNF necrop inh 75.7 (no result: Pf gametocyte)
COc1ccccc1NC(=O)CSc1nnnn1-c1ccccc1F	none (no result: zVAD death inh, Wee1 stabilizer, TNF necrop inh, RBBP9 inh, m-calpain inh)
Cc1ncsc1C(=O)N1N=C2/C(=C/c3ccc(N4CCOCC4)cc3)CCCC2C1c1ccc(N2CCOCC2)cc1 (stereo not drawn)	Wee1 stabilizer 9.0 (no result: Pf gametocyte)
COc1ccc(N=Nc2nc3ccc(Br)cc3n2C)cc1	Wee1 stabilizer 9.9 (no result: Pf gametocyte)
CCn1c(COc2ccccc2)nc2ccccc21	none (no result: Pf gametocyte)
c1ccc(-c2ccc(C(c3ccccc3)n3ccnc3)cc2)cc1 (stereo not drawn)	m-calpain inh 53 (no result: Pf gametocyte)
Cc1cccc(C)c1N=Cc1c(C(F)(F)F)[nH][nH]c1=O	none
CCOC(=O)c1ccc(C(=O)OCC)c(NC(=S)Nc2ccc([N+](=O)[O-])cc2OC)c1	none (no result: Pf gametocyte)
O=C(CNCC1CCCCC1)Nc1ccccc1N1CCCCC1	none (no result: Pf gametocyte)
CCCc1nc(SCC(=O)N2CCCc3ccccc32)c2c(=O)n(C)c(=O)n(C)c2n1	m-calpain inh 62.1 (no result: Pf gametocyte)
Cc1noc(C)c1C1(O)CCCCCCCCCCC1	none
NC(=O)C(CC(=O)O)NC(=O)[C@@H]1CCOc2c(I)cc([N+](=O)[O-])cc2C(=O)N[C@@H](CCC(=O)O)C(=O)N[C@@H](CO)C(=O)N1 (stereo partly drawn)	Wee1 stabilizer 8.8 (no result: Pf gametocyte)
Fc1ccc(-[n+]2nc(Nc3ccccc3)sc2-c2ccc(OCc3ccccc3)cc2)cc1	none (no result: zVAD death inh, Wee1 stabilizer, TNF necrop inh, RBBP9 inh, m-calpain inh)
Cc1cc(C)c2cc3c(N)c(C(=O)N4CCc5ccccc5C4)sc3nc2c1	none (no result: Pf gametocyte)
COc1ccc(N(C(=O)c2ccco2)S(=O)(=O)c2cc(Cl)c(Cl)cc2Cl)cc1	m-calpain inh 54
COc1ccc(S(=O)(=O)N2CCCCC2)cc1NC(=O)CN(C)C1CCCCC1	m-calpain inh 53.0
Cc1ncsc1C(=O)N1N=C2/C(=C/c3ccccc3)CCCC2C1c1ccccc1 (stereo not drawn)	none (no result: Pf gametocyte)
O=c1[nH]cc(N(CCO)CCO)c(=O)[nH]1	Wee1 stabilizer 9.5
COc1ccccc1NC(=O)c1cc(S(=O)(=O)NCc2ccccc2)ccc1F	Wee1 stabilizer 9.2
O=C(NCc1ccc(F)cc1)c1c2c(nc3ccccc13)CCC2	none
COc1ccc(-c2nc(NC(=O)CCNC(=O)c3ccco3)sc2C)cc1	m-calpain inh 52.4
COc1ccc(N(CC(O)Cn2c(C)nc3ccccc32)S(=O)(=O)c2ccccc2)cc1 (stereo not drawn)	none (no result: Pf gametocyte)
COc1ccc(C(=O)N[C@H](C(=O)Nc2nc3ccccc3[nH]2)C(C)C)cc1	Wee1 stabilizer 9.0
O=[N+]([O-])c1cc(C(F)(F)F)ccc1NCCCCNS(=O)(=O)c1ccc(Cl)cc1	none
O=C(CN1C(=O)/C(=C\c2cccc(F)c2)Oc2ccccc21)N1CCN(c2ccccn2)CC1	Pf gametocyte 51
Cc1ccc(N=Nc2ccc(O)c(/C=N\NC(=O)c3ccc(N)cc3)c2)cc1C	Wee1 stabilizer 9.5
O=C1c2ccccc2C(=O)C1c1ccnc2ccccc12	Wee1 stabilizer 11 (no result: Pf gametocyte)
O=C1C2C3C=CC(C4CC34)C2C(=O)N1/N=C/c1c[nH]c2ccccc12 (stereo not drawn)	none
COc1cc(/C=N/Nc2nc(Nc3ccccc3)nc(N3CCOCC3)n2)ccc1OC(=O)c1ccco1	none
Cc1cccc2c3nc4ccccc4nc3n(CCCN3C(=O)c4ccccc4C3=O)c12	none
CCCOc1ccc(S(=O)(=O)NCc2ccc(OC)cc2)cc1	Wee1 stabilizer 22
CC(C)(C)OC(=O)NCCCCCNC(=O)c1[nH]cnc1C(=O)N[C@@H](CCCCNC(=O)OC(C)(C)C)C(=O)OC(C)(C)C	m-calpain inh 54 (no result: Pf gametocyte)
CC1=NN(c2nc(-c3ccc(C)cc3)cs2)C(=O)C1N=Nc1ccc(C(N)=O)cc1 (stereo not drawn)	Wee1 stabilizer 9.9
CC1=C(C(=O)N2CCOCC2)C(c2cccc3ccccc23)NC(=S)N1 (stereo not drawn)	Wee1 stabilizer 11
CC(=O)N=c1c(C#N)cc2c(=O)n3cccc(C)c3nc2n1Cc1ccco1	Wee1 stabilizer 9.1
O=C(CSCc1ccccc1)N1CCN(c2ccccc2)CC1	Wee1 stabilizer 9.0
C=CCc1cccc(/C=N/NC(=O)c2ccccc2OC)c1O	Wee1 stabilizer 8.9 (no result: Pf gametocyte)
CCc1cccc(C)c1NC(=O)CSc1nnc(-c2cc3cc(Br)ccc3o2)n1CC	m-calpain inh 55.4
O=C(CNC(=S)N(Cc1ccccc1)Cc1ccccc1F)NCc1ccc(Cl)cc1	none
CCOC(=O)CC1CCCCN1Cc1cn(C)nc1-c1ccc2c(c1)OCCO2 (stereo not drawn)	Pf gametocyte 42
ClCc1nnc(-c2cc3c(s2)CCCC3)o1	none
CCOc1cccc(CNCCSc2nnnn2C)c1	none
COc1cc(C2C(C#N)=C(N)OC3=C2C(=O)CC(C)(C)C3)cc([N+](=O)[O-])c1O (stereo not drawn)	Wee1 stabilizer 9.7
CCc1ccc(-c2c(C)sc(NC(C)=O)c2C(N)=O)cc1	zVAD death inh 78
Cc1cc(=O)oc2cc(O)c(N=Nc3ccccc3)cc12	Wee1 stabilizer 9.4
NS(=O)(=O)c1ccc(NC(=S)NCc2ccc(Cl)cc2)cc1	m-calpain inh 56
O=C1C2C3C=CC(C3)C2C(=O)N1c1ccc(Cc2ccncc2)cc1 (stereo not drawn)	none
CC1CCN(CCCCOc2ccccc2[N+](=O)[O-])CC1	none (no result: Pf gametocyte)
O=C1c2ccccc2C(=O)C1c1nccc2ccccc12	Wee1 stabilizer 10 (no result: Pf gametocyte)
O=C(O)CC12CC3CC(C1)CC(n1ncc(NCc4ccccc4Cl)c(Cl)c1=O)(C3)C2	none
CC(=O)c1ccc(-c2ccc(C(=O)N3CCN(c4ccc(F)cc4)CC3)o2)cc1	m-calpain inh 68
COC(=O)c1c(NC(C)=O)sc(C(=O)Nc2ccccc2)c1C	Wee1 stabilizer 9.1
COc1ccccc1NC(=O)c1ccc(NS(=O)(=O)c2ccc(F)c(F)c2F)cc1	none
O=S(=O)(c1ccccc1)N1CCCC1c1cccs1 (stereo not drawn)	Wee1 stabilizer 10.2
Cc1c(C(=O)Oc2ccc(-c3cnc4ccccc4n3)cc2)cccc1[N+](=O)[O-]	zVAD death inh 81
COc1ccc(NC(=O)CN2CCN(c3nc(-c4ccc(F)cc4)cs3)CC2)c(OC)c1	m-calpain inh 56
